Measured values taken from ChEMBL document CHEMBL3745674, “Inhibitors of HIV-1 attachment: The discovery and structure-activity relationships of tetrahydroisoquinolines as replacements for the piperazine benzamide in the 3-glyoxylyl 6-azaindole pharmacophore” (Bioorg Med Chem Lett, 2016).

Assays:
[1] = AUC(last) in rat at 5 mg/kg, po; assay type: ADME, organism-based; parameters: dose 5 mg/kg, time 0 - last, route oral; settings: in vivo
How it was run: (§1)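 Oral dosing in rat at 5 mg/kg in PEG 400/ethanol (90:10 v/v) vehicle.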

[2] = Cmax in rat at 5 mg/kg, po; assay type: ADME, organism-based; parameters: dose 5 mg/kg, route oral; settings: in vivo; how it was run: as §1
[3] = Permeability of compound at pH 5.5 by PAMPA; assay type: ADME; settings: read-out: permeability
How it was run: (§2)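 Passive permeability by PAMPA at pH 7.4 and pH 5.5, reported in nm/s.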

[4] = Permeability of compound at pH 7.4 by PAMPA; assay type: ADME; settings: read-out: permeability; how it was run: as §2
[5] = Volume of distribution at steady state in rat at 1 mg/kg, iv; assay type: ADME, organism-based; settings: in vivo, read-out: Vdss
How it was run: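 Intravenous dosing in rat at 1 mg/kg. Plasma clearance and volume of distribution were determined.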

Liver [6] = experiment: Drug level in Aroclor-1254-induced rat liver S9 fraction treated with 1-(4-methoxy-7-(3-methyl-1H-1,2,4-triazol-1-yl)-1H-pyrrolo[2,3-c]pyridin-3-yl)-2-(5-(pyridin-2-yl)-3,4-dihydroisoquinolin-2(1H)-yl)ethane-1,2-dione assessed as compound formation incubated at 37 degC for 4.5 hrs; assay type: ADME, subcellular; settings: s9, 4.5 h
Liver [7] = experiment: Drug metabolism in Aroclor-1254-induced rat liver S9 fraction assessed as 1-(1-hydroxy-5-(pyridin-2-yl)-3,4-dihydroisoquinolin-2(1H)-yl)-2-(4-methoxy-7-(3-methyl-1H-1,2,4-triazol-1-yl)-1H-pyrrolo[2,3-c]pyridin-3-yl)ethane-1,2-dione formation incubated at 37 degC for 4.5 hrs; assay type: ADME, subcellular; settings: s9, 4.5 h

With `COc1cnc(-n2cnc(C)n2)c2[nH]cc(C(=O)C(=O)N3CCN(C(=O)c4ccccc4)CC3)c12` the AUC(0-t) [1] was 52 µM·h and the Cmax [2] was 6.4 µM.
For `COc1cnc(-c2cc(C(=O)O)[nH]n2)c2[nH]cc(C(=O)C(=O)N3CCc4c(cccc4-c4ccccn4)C3)c12`, the Papp [3] was 3.2 ×10⁻⁶ cm/s.
In the case of `COc1cnc(-n2cnc(C)n2)c2[nH]cc(C(=O)C(=O)N3CCc4c(ncnc4-c4ccccn4)C3)c12`, the Papp [4] is reported as 29.4 ×10⁻⁶ cm/s, the AUC(0-t) [1] is reported as 41 µM·h and the Vd [5] is reported as 0.33 L/kg. It also gave a Cmax [2] of 10 µM and a Papp [3] of 24.4 ×10⁻⁶ cm/s.
In the case of `COc1cnc(-n2cnc(C)n2)c2[nH]cc(C(=O)C(=O)N3CCc4c(-c5ccccn5)cccc4C3O)c12` (stereo not given), the Drug metabolism (Liver [6]) is reported as “metabolite_detected”.
For `COc1cnc(-n2cnc(C)n2)c2[nH]cc(C(=O)C(=O)N3CCc4c(cccc4-c4ccccn4)C3)c12`, the Drug metabolism (Liver [7]) was “metabolite_detected”.
